Source: PubChem BioAssay AID1230 (PCMD, 2008)
Screen size: about 210,000 compounds; about 220 (0.1%) were called active. Only a selection was taken, and actives are over-represented in it overall. Values without a mark were called inactive.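 How the source made its calls: active means signal enhancement of 30% or more; inactive means the rest.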

molecular target: E3 ubiquitin-protein ligase Mdm2 (Homo sapiens) (UniProt Q00987); assay: increase of MDM2 autoubiquitination reporter luminescence – cell-based, 1536-well, MDM2 E3 ligase inhibitor project, primary screen (AID 1230); conditions: cell-based MDM2 ubiquitination luciferase reporter, 2 h; at 5 µM; active compounds read high; 0 = plate control, 100 = twice control, blank-subtracted;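 further: luminescence tracks abundance of the self-degrading MDM2-luciferase fusion protein; higher signal means inhibition of MDM2 E3 ligase activity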
Sequence (Q00987 whole entry, looked up, the tested form may be a part): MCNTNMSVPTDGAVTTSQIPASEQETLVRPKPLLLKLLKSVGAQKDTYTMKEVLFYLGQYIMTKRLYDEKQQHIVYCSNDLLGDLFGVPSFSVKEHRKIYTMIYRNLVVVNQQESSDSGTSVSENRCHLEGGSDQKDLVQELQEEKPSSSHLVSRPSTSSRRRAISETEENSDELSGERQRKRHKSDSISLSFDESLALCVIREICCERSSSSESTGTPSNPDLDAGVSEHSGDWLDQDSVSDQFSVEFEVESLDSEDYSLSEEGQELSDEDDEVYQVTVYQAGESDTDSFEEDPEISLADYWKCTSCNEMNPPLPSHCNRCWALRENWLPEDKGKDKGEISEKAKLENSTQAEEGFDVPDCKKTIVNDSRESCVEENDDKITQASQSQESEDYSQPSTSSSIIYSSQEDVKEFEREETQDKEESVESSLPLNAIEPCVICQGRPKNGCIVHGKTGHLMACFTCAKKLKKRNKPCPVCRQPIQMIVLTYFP
In short: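 Test system: stable mammalian line carrying autodegrading MDM2–luciferase fusion reporter; quantity: 2000 cells in each well; times: 4 h cell settling then 2 h compound exposure, 37 °C; detection: luminescence with SteadyLite reagent, 15 min at room temperature; evaluation: percent signal gain over controls, blank-subtracted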

Structure (SMILES)	signal enhancement
O=C(CCS(=O)(=O)Cc1ccccc1F)NCCCN1CCCCC1	35.1% (active)
CC1(C)CCSC(/C=C/c2ccccc2)=N1	3.53%
C=CCC1(C#N)C(=S)NC(C)=C(C(=O)OCC)C1c1ccccc1 (configuration not stated)	9.19%
CCCN(CCC)c1ccc(C(O)c2nnc(-c3ccccc3)o2)cc1 (configuration not stated)	-18.3%
CC(=O)c1ccc(S(=O)(=O)N2CCN(C(=O)/C=C/c3ccc4ccccc4n3)CC2)cc1	-8.84%
CSc1nnnn1-c1c(C)cc(C)cc1C	-3.25%
CN(c1ccc(C(=O)NCCC2=CCCCC2)cc1)S(C)(=O)=O	-36.2%
CCc1ccccc1N1CN(Cc2ccco2)CNC1=S	2.19%
Cc1noc(C)c1-c1nc(CSc2ccc(Cl)cc2)no1	-16.2%
COc1ccc(/C=C/C(=O)Nc2ccc3c(c2)OCCO3)cc1OC	-7.44%
COCCNc1nc(-c2ccccc2)nc2c1oc1ccccc12	-11.4%
C/C(=N\NC(N)=S)c1ccncc1	-0.15%
Cc1cccc(C)c1Nc1c(-c2ccccc2O)nc2ncccn12	-18.4%
Cc1cc(C)nc(S/C=C/C(=O)c2ccccc2)n1	45.8% (active)
O=C(Nc1ccc(F)cc1)c1cc2c(s1)CCCC2	-16.8%
O=C(NC(=S)Nc1cccc2c(O)cccc12)c1cccc(Br)c1	-0.26%
Cc1nc(SCC(=O)c2ccccc2)c([N+](=O)[O-])[nH]1	-9.82%
O=C(Oc1ccccc1C(=S)N1CCCCC1)c1cc([N+](=O)[O-])cc([N+](=O)[O-])c1	-1.87%
COc1cccc(C2Nc3cccc4cccc(c34)N2)c1	-2.34%
COc1ccc(OCC(O)CNCCNc2nccc(C(F)(F)F)n2)cc1 (configuration not stated)	-12.4%
CCOC(=O)c1cc(C)nc(S(C)(=O)=O)c1C#N	-11%

Structure (SMILES)	signal enhancement
CCS(=O)(=O)c1cc([N+](=O)[O-])c(Sc2ccccc2N)s1	-43.9%
C/C=C\C=C\C(=O)N1CC2(CC(c3cccc(NC(=O)/C(C)=C\C)c3)=NO2)C[C@H]1C(N)=O (some centres not stated)	-14.1%
O=C1NC[C@@H](Cc2ccc(O)cc2)N(CCc2cccc(F)c2)C1=O	10.9%
CCN(CCO)C(=S)Nc1cc(C(=O)OC)ccc1C(=O)OC	3.69%
CN(c1ccc(OCC(=O)NC2=NCCS2)cc1)S(=O)(=O)c1ccc(F)cc1	-0.06%
CCC(C)(C)NC(=O)C(c1ccc(O)cc1)N(C(=O)Cn1nnc2ccccc21)c1ccc(NC(C)=O)cc1 (configuration not stated)	-11.7%
COCc1cc(=O)oc2cc(NS(=O)(=O)c3ccc(C)cc3)ccc12	-14.3%
CC(=O)NNC(=O)c1csc(Cc2c(Cl)sc3ccc(Cl)cc23)n1	-2.59%
COc1ccc(/C=N/NS(=O)(=O)c2ccc(NC(C)=O)cc2)cc1	-14.4%
Cc1cc(C)nc(SCc2cn3c(C)cc(C)nc3n2)n1	-13.6%
O=C(CCCCCN1C(=O)c2cccc3cccc(c23)C1=O)NCc1ccco1	-8.79%
COc1ccc(/C=C/C(=O)Nc2cccnc2)cc1OC	-3.38%
N/C(=N\OC(=O)Nc1ccccc1)c1ccno1	-4.12%
C/C(=N\NC(=O)c1cccnc1)c1ccc(-c2ccccc2)cc1	-9.97%
Cc1ccc(Oc2nc(-c3ccccn3)nc3ccccc23)cc1	-1.85%
Cc1cc(OC(=O)c2ccccc2)c([N+](=O)[O-])c(=O)[nH]1	39.8% (active)
CCCc1nc2oc3c(=O)[nH]cnc3c2c2c1COC(C)(C)C2	1.7%
O=S(=O)([N-]c1nc2ccccc2nc1-[n+]1ccc(Cc2ccccc2)cc1)c1ccc(Br)s1	-17.8%
CC1=NOC(=O)/C1=C\c1ccccc1	-4.01%
COc1ccc(/C=C/C(=O)Nc2ccc(C34CC5CC(CC(O)(C5)C3)C4)cc2)cc1OC	45.6% (active)
CCOc1c(Nc2cccc(Cl)c2)c(=O)c1=O	-2.35%

Structure (SMILES)	signal enhancement
CCS(=O)(=O)Nc1cc(C(=O)OC)ccc1C(=O)OC	-8.23%
COc1ccc(OC)c(-n2c(-c3ccn[nH]3)n[nH]c2=S)c1	-7.17%
O=C(CCCOc1ccccc1)Nc1cccc(C(=O)O)c1	-14.6%
CCCN(c1ccc(C)cc1)c1nc(=O)c2cccnc2s1	-10%
COc1ccc(CNC(=O)C(Cc2ccccc2)n2cccc2)cc1 (configuration not stated)	-4.92%
O=c1oc(-c2ccccc2NS(=O)(=O)c2ccc(Cl)cc2)nc2ccccc12	-16.5%
CS(=O)(=O)c1ccc(Cl)c(NC(=O)Nc2ccccc2)c1	-9.46%
COc1ccc(NC(=O)/C(Cl)=C(/Cl)S(=O)Cc2ccc(C)cc2)cn1 (configuration not stated)	72.4% (active)
Oc1c(CN2CCN(c3ccc(F)cc3)CC2)cc(Cl)c2cccnc12	9.75%
CCCN(CCC)C(=S)Nc1cc(C(=O)OC)ccc1C(=O)OC	39.1% (active)
COc1ccc2c(CC(=O)OCC(=O)NC(N)=O)coc2c1	0.56%
Cc1cccc(N2CCN(Cc3nc(C4CC4)no3)CC2)n1	2.81%
O=C(CCc1ccccc1)NNc1ccc(F)cc1	-12.4%
Cn1ccc(=NC=C(C#N)C#N)c2ccccc21	30.3% (active)
Cc1cc([N+](=O)[O-])nn1Cc1ccc(F)cc1	-10.9%
COc1ccc(OC)c(NC(=O)N[C@H](Cc2ccccc2)C(=O)NN)c1	-4.05%
O=C(NC(=O)c1cc(OCC(F)(F)F)ccc1OCC(F)(F)F)Nc1ccccc1	-3.24%
O=C(NCCC1=CCCCC1)c1ccc(Cl)c([N+](=O)[O-])c1	59.6% (active)
CCOC(=O)C(=CNNc1ccsc1C(=O)OC)C(=O)OCC	-27.3%
Cc1cc(SCC(=O)c2ccccc2)nc(SCC(=O)c2ccccc2)n1	-22.4%
